The results in this text go back to ChEMBL document CHEMBL4364260, “Discovery of Ziresovir as a Potent, Selective, and Orally Bioavailable Respiratory Syncytial Virus Fusion Protein Inhibitor” (J Med Chem, 2019).

A short description of data set [1]: Half-life in Sprague-Dawley rat at 2 mg/kg, iv. In kind it is ADME, organism-based. Particulars: in vivo. The procedure, abridged:
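Rat single-dose PK: 2 mg/kg iv and 10 mg/kg po. Compound was given as a solution in 5% DMSO/40% PEG400/55% of 0.9% saline. Plasma CL, Vss, iv half-life, AUC and oral bioavailability were reported.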

Data set [2] can be described thus: Clearance in Beagle dog at 1 mg/kg, iv or 10 mg/kg, po. Particulars: in vivo. In kind it is ADME, organism-based, Canis lupus familiaris. The procedure, abridged:
(§1)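 Beagle dog single-dose PK at 1 mg/kg iv and 10 mg/kg po, dosed as a solution in 12.5% captisol in water. Plasma clearance, Vss, iv T1/2, AUC and F were reported.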

Data set [3] is described as follows: AUC (0 to 24 hrs) in cynomolgus monkey at 10 mg/kg, po. Format: ADME, organism-based, Macaca fascicularis. Also noted: dose 10 mg/kg, time < 24 hr, route oral. The settings on record: in vivo. In short, it runs like this:
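Single-dose PK. Dog received 1 mg/kg iv or 10 mg/kg po, and cynomolgus monkey received 2 mg/kg iv or 10 mg/kg po. Both were given as a solution in 12.5% captisol in water. Plasma AUC was taken from the oral arm, with CL, Vss, iv T1/2 and F also derived.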

A short description of data set [4]: AUC (0 to 24 hrs) in CD-1 mouse plasma at 10 mg/kg/day, po administered via gavage and measured up to 24 hrs by LC/MS/MS analysis. In kind it is ADME, organism-based. Also noted: dose 10 mg/kg/day, time < 24 hr, route oral.
A short description of data set [5]: Half-life in Beagle dog at 1 mg/kg, iv. Format: ADME, organism-based, Canis lupus familiaris. The settings on record: in vivo. In short, it runs like this: as §1
Data set [6] in a line: AUC (0 to 24 hrs) in CD-1 mouse lung at 10 mg/kg/day, po administered via gavage and measured up to 24 hrs by LC/MS/MS analysis. Format: ADME, organism-based. Also noted: dose 10 mg/kg/day, time < 24 hr, route oral.

For `Cc1ccc2nc(N3CCS(=O)(=O)c4ccccc4C3)nc(NCC3(N)COC3)c2c1` [ZIRESOVIR], the half-life was 1.2 h in data set [1] and 2.8 h in data set [5]. In addition, the clearance in data set [2] was 36 mL/min/kg. The same compound yielded an AUC(0-t) at 24 h in data set [3] of 1440 ng·h/mL. The AUC at 24 h turned out to be 8380 ng·h/mL in data set [4] and 72400 ng·h/mL in data set [6].

As a reminder, the half-life is the time in which the quantity being followed falls by half. Broadly, the AUC(0-t) is exposure summed from dosing to a finite time, without extrapolation to infinity. By AUC is commonly meant concentration integrated over time.
